Laboratory results taken from ChEMBL document CHEMBL1250422 (Bioorg Med Chem, 2010).

Experiments:
[1] = biological target: Galectin-7 (Homo sapiens, UniProt P47929); experiment: Binding affinity to human galectin 7 at 4 degC by competitive fluorescence polarization assay
Summary of the method: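 Human galectin-7 was tested in a competitive fluorescence polarization assay at 4 °C because assay sensitivity is lower. Kd values were derived from inhibition of the fluorescent probe binding.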

[2] = biological target: Galectin-3 (Homo sapiens, UniProt P17931); experiment: Binding affinity to human galectin 3 at 20 degC by competitive fluorescence polarization assay
Galectin-3, sequence (P17931 whole entry, the tested form may be a part): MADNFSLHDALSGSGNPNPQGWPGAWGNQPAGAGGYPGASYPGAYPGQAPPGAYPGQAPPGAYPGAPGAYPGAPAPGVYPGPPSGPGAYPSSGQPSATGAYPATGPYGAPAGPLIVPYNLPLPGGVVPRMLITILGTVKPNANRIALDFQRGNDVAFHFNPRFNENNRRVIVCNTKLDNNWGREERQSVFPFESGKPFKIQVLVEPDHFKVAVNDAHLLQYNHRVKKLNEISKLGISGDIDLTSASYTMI
Summary of the method: (§1)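 Human galectin (galectin-3, or the N-terminal domain of galectin-8 or -9) run in a competitive fluorescence polarization assay at 20 °C. Kd values were derived from inhibition of the fluorescent probe binding.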

[3] = biological target: T1, Galectin-8 (Homo sapiens, UniProt O00214); experiment: Binding affinity to human galectin 8 N-terminal domain at 20 degC by competitive fluorescence polarization assay; summary of the method: as §1
T1 sequence (O00214 whole entry): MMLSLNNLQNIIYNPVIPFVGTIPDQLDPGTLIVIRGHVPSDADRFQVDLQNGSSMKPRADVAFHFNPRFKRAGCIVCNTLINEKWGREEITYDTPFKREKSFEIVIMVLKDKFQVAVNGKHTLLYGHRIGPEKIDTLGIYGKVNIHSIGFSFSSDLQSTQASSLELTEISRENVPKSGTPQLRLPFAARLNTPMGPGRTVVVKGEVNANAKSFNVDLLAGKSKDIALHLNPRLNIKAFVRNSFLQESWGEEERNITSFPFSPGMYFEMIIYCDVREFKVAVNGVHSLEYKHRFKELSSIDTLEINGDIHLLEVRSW

[4] = biological target: Galectin-9 (Homo sapiens, UniProt O00182); experiment: Binding affinity to human galectin 9 N-terminal domain at 20 degC by competitive fluorescence polarization assay; summary of the method: as §1
Galectin-9, sequence (O00182 whole entry, the tested form may be a part): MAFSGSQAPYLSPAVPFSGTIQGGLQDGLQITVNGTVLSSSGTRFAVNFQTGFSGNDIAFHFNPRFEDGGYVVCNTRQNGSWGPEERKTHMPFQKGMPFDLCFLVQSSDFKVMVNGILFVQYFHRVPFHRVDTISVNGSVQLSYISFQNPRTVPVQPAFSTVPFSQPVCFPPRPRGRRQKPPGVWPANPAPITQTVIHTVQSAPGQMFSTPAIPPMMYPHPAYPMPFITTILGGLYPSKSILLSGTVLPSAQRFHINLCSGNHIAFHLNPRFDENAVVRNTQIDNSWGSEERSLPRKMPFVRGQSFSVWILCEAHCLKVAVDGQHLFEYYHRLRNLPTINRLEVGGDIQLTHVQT

Galectin-7, sequence (P47929 whole entry): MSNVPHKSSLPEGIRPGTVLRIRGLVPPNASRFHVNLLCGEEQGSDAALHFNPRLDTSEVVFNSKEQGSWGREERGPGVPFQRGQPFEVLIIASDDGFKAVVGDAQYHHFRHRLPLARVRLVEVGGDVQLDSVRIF

| Compound | Kd [1] [µM] | Kd [2] [µM] | Kd [3] [µM] | Kd [4] [µM] |
| --- | --- | --- | --- | --- |
| CS[C@@H]1O[C@H](CO)[C@H](O)[C@H](n2cc(-c3ccccc3F)nn2)[C@H]1O | > 2000 | 200 | > 5000 | 1700 |
| CS[C@@H]1O[C@H](CO)[C@H](O)[C@H](n2cc(S(=O)(=O)c3ccc(C)cc3)nn2)[C@H]1O | 2000 | 130 |  | 330 |
| CCCCNC(=O)c1cn([C@H]2[C@@H](O)[C@@H](CO)O[C@@H](S[C@@H]3O[C@H](CO)[C@H](O)[C@H](n4cc(C(=O)NCCCC)nn4)[C@H]3O)[C@@H]2O)nn1 | 5.4 | 0.029 | 58 | 1.1 |
| CS[C@@H]1O[C@H](CO)[C@H](O)[C@H](n2cc(C3(O)CCCCC3)nn2)[C@H]1O | > 5000 | 1600 | > 5000 | 1000 |
| CS[C@@H]1O[C@H](CO)[C@H](O)[C@H](n2cc(CO)nn2)[C@H]1O | 2500 | > 5000 | > 5000 | > 5000 |
| CO[C@@H]1O[C@H](CO)[C@@H](O[C@@H]2O[C@H](CO)[C@H](O)[C@H](n3cc(C(=O)NCc4ccccc4)nn3)[C@H]2O)[C@H](O)[C@H]1NC(C)=O | 74 | 1.5 | > 2000 | 12 |
| COCCNC(=O)c1cn([C@H]2[C@@H](O)[C@@H](CO)O[C@@H](S[C@@H]3O[C@H](CO)[C@H](O)[C@H](n4cc(C(=O)NCCOC)nn4)[C@H]3O)[C@@H]2O)nn1 | 4.7 | 0.25 | 90 | 2.3 |
| CS[C@@H]1O[C@H](CO)[C@H](O)[C@H](n2cc(C(=O)NCCCO)nn2)[C@H]1O | 1500 | 360 | > 5000 | 1900 |
| CS[C@@H]1O[C@H](CO)[C@H](O)[C@H](n2cc(-c3cccc4ccccc34)nn2)[C@H]1O | 810 | 120 | > 5000 | 690 |
| CS[C@@H]1O[C@H](CO)[C@H](O)[C@H](n2cc(-c3cccnc3)nn2)[C@H]1O |  | 1900 | 670 | 1600 |
| CNC(=O)c1cn([C@H]2[C@@H](O)[C@@H](CO)O[C@@H](S[C@@H]3O[C@H](CO)[C@H](O)[C@H](n4cc(C(=O)NC)nn4)[C@H]3O)[C@@H]2O)nn1 | 8 | 0.12 | 81 | 0.91 |
| CS[C@@H]1O[C@H](CO)[C@H](O)[C@H](n2nnc(C(N)=O)c2N)[C@H]1O | 2700 | > 2000 | > 5000 | > 5000 |
| CS[C@@H]1O[C@H](CO)[C@H](O)[C@H](n2cc(-c3ccccc3)nn2)[C@H]1O | 1700 | 150 | > 5000 | 1300 |
| CCCc1cn([C@H]2[C@@H](O)[C@@H](CO)O[C@@H](SC)[C@@H]2O)nn1 | 2200 | > 5000 | > 5000 | > 5000 |
| CNC(=O)c1cn([C@H]2[C@@H](O)[C@@H](CO)O[C@@H](SC)[C@@H]2O)nn1 |  |  | > 5000 | 1100 |
| CNC(=O)c1cn([C@H]2[C@@H](O)[C@@H](CO)O[C@@H](O[C@H]3[C@H](O)[C@@H](NC(C)=O)[C@H](OC)O[C@@H]3CO)[C@@H]2O)nn1 | 130 |  | > 2000 | 73 |
| COc1cc(OC)cc(C(=O)N[C@@H]2[C@@H](O)[C@@H](S[C@@H]3O[C@H](CO)[C@H](O)[C@H](NC(=O)c4cc(OC)cc(OC)c4)[C@H]3O)O[C@H](CO)[C@@H]2O)c1 | 2.8 | 0.05 | 100 | 1.8 |

| Compound | Kd [1] [µM] | Kd [2] [µM] | Kd [3] [µM] | Kd [4] [µM] |
| --- | --- | --- | --- | --- |
| CO[C@@H]1O[C@H](CO)[C@H](O)[C@H](O)[C@H]1O | 4800 |  |  | 3300 |
| CS[C@@H]1O[C@H](CO)[C@H](O)[C@H](n2nncc2S(=O)(=O)c2ccc(C)cc2)[C@H]1O |  | > 5000 |  | 1600 |
| CS[C@@H]1O[C@H](CO)[C@H](O)[C@H](n2cc(C(=O)NCc3ccccc3)nn2)[C@H]1O | 2100 |  | > 5000 | 540 |
| CO[C@@H]1O[C@H](CO)[C@@H](O[C@@H]2O[C@H](CO)[C@H](O)[C@H](NC(=O)c3ccc4ccccc4c3)[C@H]2O)[C@H](O)[C@H]1NC(C)=O | > 100 | 0.48 | > 100 | > 100 |
| COc1cccc(-c2cn([C@H]3[C@@H](O)[C@@H](CO)O[C@@H](SC)[C@@H]3O)nn2)c1 | 2800 | 130 | > 5000 | 2100 |
| CNC(=O)c1nnn([C@H]2[C@@H](O)[C@@H](CO)O[C@@H](SC)[C@@H]2O)c1C(=O)NC | > 5000 | > 5000 |  | > 5000 |
| CO[C@@H]1O[C@H](CO)[C@@H](O[C@@H]2O[C@H](CO)[C@H](O)[C@H](n3cc(C(=O)Nc4cccc5ccccc45)nn3)[C@H]2O)[C@H](O)[C@H]1NC(C)=O | 83 | 0.66 | > 2000 | 13 |
| CS[C@@H]1O[C@H](CO)[C@H](O)[C@H](n2cc(C(=O)NCCN3CCOCC3)nn2)[C@H]1O | > 5000 | 520 | > 5000 | 470 |
| O=C(NCCc1ccccc1)c1cn([C@H]2[C@@H](O)[C@@H](CO)O[C@@H](S[C@@H]3O[C@H](CO)[C@H](O)[C@H](n4cc(C(=O)NCCc5ccccc5)nn4)[C@H]3O)[C@@H]2O)nn1 | 2 | 0.15 | 20 | 1.1 |
| CCCCNC(=O)c1cn([C@H]2[C@@H](O)[C@@H](CO)O[C@@H](SC)[C@@H]2O)nn1 | 1100 | 150 | > 5000 | 640 |
| CC(O)CNC(=O)c1cn([C@H]2[C@@H](O)[C@@H](CO)O[C@@H](S[C@@H]3O[C@H](CO)[C@H](O)[C@H](n4cc(C(=O)NCC(C)O)nn4)[C@H]3O)[C@@H]2O)nn1 (some centres undefined) | 5 | 0.12 | 58 | 2.1 |
| C=CCNC(=O)c1cn([C@H]2[C@@H](O)[C@@H](CO)O[C@@H](S[C@@H]3O[C@H](CO)[C@H](O)[C@H](n4cc(C(=O)NCC=C)nn4)[C@H]3O)[C@@H]2O)nn1 | 3.4 | 0.065 | 66 | 0.74 |
| COc1ccc(-c2cn([C@H]3[C@@H](O)[C@@H](CO)O[C@@H](SC)[C@@H]3O)nn2)cc1 | 2000 | 260 |  | > 5000 |
| CS[C@@H]1O[C@H](CO)[C@H](O)[C@H](n2ccnn2)[C@H]1O | 2400 | > 5000 | > 5000 | > 5000 |
| CO[C@@H]1O[C@H](CO)[C@@H](O[C@@H]2O[C@H](CO)[C@H](O)[C@H](O)[C@H]2O)[C@H](O)[C@H]1NC(C)=O | 5500 | 59 | 1000 | 490 |
| COC(=O)c1cn([C@H]2[C@@H](O)[C@@H](CO)O[C@@H](SC)[C@@H]2O)nn1 | > 5000 | 1300 | > 5000 | 430 |
| O=C(NCc1ccccc1)c1cn([C@H]2[C@@H](O)[C@@H](CO)O[C@@H](S[C@@H]3O[C@H](CO)[C@H](O)[C@H](n4cc(C(=O)NCc5ccccc5)nn4)[C@H]3O)[C@@H]2O)nn1 | 8.3 | 0.39 | 47 | 0.53 |
